Compound activity deposited in PubChem BioAssay by several laboratories.
TLR9-MyD88 block = TLR9-MyD88 interaction inhibition. Q9NR96+Q99836. CHO BLA complementation TLR9-MyD88, CCF4 FRET ratio. inhibition, % at 4.98 µM. 340,000 compounds, 0.21% hits;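 active = inhibition above the mean over all tested compounds plus 3 SD, cut at about 21% in these data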;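 also: 0% = DMSO only wells and 100% = clavulanate BLA inhibitor control wells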
MC4R antagonist = blocks human MC4R cAMP signaling. MC4R-expressing cells, MTII-stimulated cAMP, LANCE TR-FRET. 360,000 compounds, 0.48% hits. AID 540295. P32245. inhibition, % at 6.5 µM;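 active = inhibition above its plate's cutoff, the mean of tested wells on that plate plus 3 SD, cut at about 29% in these data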;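 also: 0% = Melanotan II alone and 100% = Melanotan II plus saturating MCL0020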
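system = U2OS cells with stable human MC4R expression | also added = Melanotan II challenge after compound preincubation | dosing = one concentration, 6.5 µM nominal | incubation = compound 30 min, challenge 1 h, detection 1 h | measured by = TR-FRET with Eu-cAMP and labeled anti-cAMP, 671 nm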
NOD2 RIPK2 PPI = blocks binding of human NOD2 to RIPK2; 360,000 compounds, 0.38% hits; O43353; AID 624267; inhibition, % at 4.98 µM; CHO BLA complementation NOD2-RIPK2, CCF4 ratio; in the data active = inhibition above about 21%;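 also: 0% = vehicle only and 100% = reference blocker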
MC4R ag barr = human MC4R agonism via beta-arrestin. U2OS MC4R beta-arrestin complementation, luminescence; percent of melanotan II response, DMSO zero. activation, % at 8.9 µM. 360,000 compounds, 0.98% hits. AID 540308;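 active = activation above a per-plate cutoff, the mean activation of sample wells on that plate plus 3 SD, cut at about 8% in these data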
TLR4-MyD88 BLA = blocks binding of human TLR4 to MyD88; inhibition, % at 8.4 µM; HeLa CL3-4 TLR4/MyD88 BLA complementation, FRET ratio; 200,000 compounds, 0.18% hits; O00206+Q99836; AID 861; in the data active = inhibition above about 25%;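 also: 0% = vehicle and 100% = reference inhibitor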
beta cell repl = induces beta-cell replication in MIN6 cells | MIN6 cells proliferation, ATPlite luminescence, 48 h; cells starved in 0.2% serum; 100% = growth in 10% serum | 330,000 compounds, 0.29% hits | proliferation, % at 10 µM;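 active = compounds whose signal lies at least 3.5 SD above the mean of all wells on their plate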;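 also: 0% = DMSO-treated cells in low-serum medium and 100% = 10% serum control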
TLR4 MyD88 cnf = confirmation of human TLR4-MyD88 binding inhibitors | shares compounds with TLR4-MyD88 BLA | HeLa CL3-4 BLA complementation, CCF4 FRET ratio | inhibition, % at 8.4 µM | 350 compounds, 50% hits;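 active = mean inhibition across three repeat runs above about 25% carried over from the earlier screen, limit read from the data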;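 also: plate controls were DMSO only for no effect and clavulanic acid blocking BLA at full dose for full effect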
BLA inh HeLa = beta-lactamase inhibition flagged in TLR4-MyD88 counter-screen | shares compounds with TLR4-MyD88 BLA | 350 compounds, 63% hits | inhibition, % at 8.4 µM | HeLa BLA reporter, CCF4 FRET ratio;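 active = mean inhibition over three repeats above about 26% taken from the earlier screen, limit read from the data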;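 also: HeLa cells stably expressing beta-lactamase reporter as counterscreen for TLR4-MyD88 inhibitors; 0% = DMSO and 100% = clavulanic acid full inhibition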
TLR9-MyD88 conf = TLR9-MyD88 interaction inhibition, confirmation | CHO TLR9/MyD88 BLA complementation, CCF4 FRET ratio | inhibition, % at 4.98 µM | 680 compounds, 51% hits | shares compounds with TLR9-MyD88 block;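 active = mean inhibition across three repeats above about 21% taken from the earlier screen, limit read from the data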;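 also: blue over green emission ratio reports constitutive TLR9 MyD88 association via BLA complementation; 0% = DMSO vehicle wells and 100% = clavulanate BLA inhibitor wells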
BLA counter-1 = beta-lactamase reporter inhibition, counter-screen artifact. CHO-BLA cells, CCF4 FRET ratio, BLA reporter. 680 compounds, 7% hits. shares compounds with TLR9-MyD88 block. inhibition, % at 4.98 µM;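 active = mean inhibition above a 50% cutoff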;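 also: counterscreen of TLR9-MyD88 hits on CMV-driven BLA in CHO-K1 cells; 0% = DMSO alone and 100% = clavulanate blocking BLA; higher means less blue over green ratio so more BLA blockade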
TLR9 CHO tox = CHO cell toxicity counter-screen for TLR9-MyD88 inhibitors. shares compounds with TLR9-MyD88 block. TLR9-MyD88 CHO cells cytotoxicity, luminescence. inhibition, % at 4.98 µM. 680 compounds, 39% hits. AID 588336; in the data active = inhibition above about 11%
cAMP nonselect = counter-screen for MC4R antagonists: nonselective cAMP signaling inhibitors. 1,600 compounds, 26% hits. shares compounds with MC4R antagonist. inhibition, % at 6.5 µM. parental U2OS, forskolin cAMP, LANCE TR-FRET;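 active = mean inhibition over triplicates above the low-control well mean plus 3 SD, set per campaign, cut at about 13% in these data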;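 also: signal is single emission at 671 nm which falls as cellular cAMP rises; 0% = forskolin-stimulated wells and 100% = buffer without forskolin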
MC4R antag conf = human MC4R cAMP antagonism confirmation; MC4R-expressing cells, MTII-stimulated cAMP, TR-FRET; inhibition, % at 6.5 µM; shares compounds with MC4R antagonist; AID 602195; 1,600 compounds, 27% hits; in the data active = inhibition above about 29%;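 also: 0% = agonist stimulated wells alone and 100% = agonist stimulated wells plus saturating reference antagonist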
NOD2 RIPK2 conf = confirmation of human NOD2-RIPK2 interaction inhibitors; shares compounds with NOD2 RIPK2 PPI; CHO cells, NOD2-RIPK2 BLA complementation, CCF4 FRET; inhibition, % at 4.98 µM; 1,200 compounds, 70% hits;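 active = mean inhibition across replicates above a set limit taken from the earlier primary screen, cut at about 21% in these data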;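 also: 0% = DMSO-only wells and the high end = clavulanate BLA-blocked wells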
BLA counter-2 = hits BLA reporter in NOD2-RIPK2 inhibitor counterscreen. CHO BLA reporter, CCF4 FRET ratio. 1,200 compounds, 57% hits. shares compounds with NOD2 RIPK2 PPI. inhibition, % at 4.98 µM;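 active = mean inhibition above the low-control mean inhibition plus three low-control SD, cut at about 11% in these data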;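 also: 0% = DMSO only wells and 100% = clavulanate high control wells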
The depositor's hits bear a star; x = not tested or not shown. Hits are enriched below; roughly 2.1% of the tested compounds scored in any of these assays.

SMILES	TLR9-MyD88 block	MC4R antagonist	NOD2 RIPK2 PPI	MC4R ag barr	TLR4-MyD88 BLA	beta cell repl	TLR4 MyD88 cnf	BLA inh HeLa	TLR9-MyD88 conf	BLA counter-1	TLR9 CHO tox	NOD2 RIPK2 conf	BLA counter-2	others
O/N=C(\CN1CCCCC1)c1ccccc1	-5	-4	-11	-2	x	-1	x	x	x	x	x	x	x
Cc1cc(/C=C2\Sc3ccccc3N2C)cc(C)[n+]1CC1CCCO1 (centres undefined)	x	-23	0	-2	36*	-5	23	41*	x	x	x	x	x
CCCC(=O)OCC(=O)Nc1ccccc1Sc1ccccc1	-12	19	2	-1	-4	0	x	x	x	x	x	x	x
COc1ccc(C(=O)c2sc3nc(-c4ccccc4)ccc3c2N)cc1	40*	24	50*	1	47*	-5	52*	86*	52*	53*	6	73*	79*
O=Cc1s/c(=N\S(=O)(=O)c2ccccc2)n(CCCCl)c1Cl	37*	46*	85*	-5	30*	x	28*	2	42*	8	96*	96*	36*	cAMP nonselect=11;MC4R antag conf=19
Cc1cc(C)n(-c2c(C)[nH]c3ccccc23)n1	3	6	-11	-1	-1	-3	x	x	x	x	x	x	x
Clc1ncnc2c1oc1ccccc12	-9	39*	-11	-2	33*	-2	37*	15	x	x	x	x	x	cAMP nonselect=-1;MC4R antag conf=6
Cc1cc(S(=O)(=O)N2CCCC2)ccc1OCC(=O)N1CCOCC1	-2	4	-9	1	0	-3	x	x	x	x	x	x	x
CNC(=O)NC(=O)C(C)OC(=O)c1c2c(nc3ccccc13)/C(=C/c1cccs1)CC2 (centres undefined)	51*	30*	56*	8	51*	-2	55*	85*	51*	63*	11*	72*	81*	cAMP nonselect=4;MC4R antag conf=17
O=C(NNC(=O)c1cccnc1Cl)c1ccc(F)cc1	-4	3	-1	-1	x	-2	x	x	x	x	x	x	x
COc1cccc(NC(=O)c2cnc(SCC(=O)NCc3ccc4c(c3)OCO4)n(C)c2=O)c1	0	16	2	-5	x	-7	x	x	x	x	x	x	x
CCC(=O)c1ccc(/C=C/c2nc3ccccc3n2C)o1	43*	-20	58*	-4	50*	-4	47*	65*	31*	39	1	63*	64*
